The text below walks through data of PubChem BioAssay AID652163 (Broad Institute, 2013).

Several values for one entry are separate records, joined by “and”; a condition that tells them apart may be missing. Identical values can stand only once. Screen size: about 360,000 compounds; about 500 (0.14%) were called active. This is one part of a sample in which actives are shown more often than they occur. Unmarked numbers belong to inactive results.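 Rule for the calls: active = mean inhibition of at least 70% across replicates, with every replicate also reaching that level; inconclusive = mean inhibition reaches 70% but some replicates fall short; inactive = mean inhibition below 70%.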

Usually inhibition stands for the relative decrease from the control value, in per cent.

The target of this experiment is Protein S100-A4 (Homo sapiens) (UniProt P26447). The experiment in a line: human S100A4 protein-peptide interaction blockers – biochemical, fluorescence polarization, TAMRA-MyoIIA peptide, primary screen (AID 652163). As to conditions: at 10.7 µM, stronger effect = higher value. In a few lines: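 Material: S100A4 monomer protein | Medium: HEPES pH 7.2 with CaCl2, KCl, NaCl, DTT, Triton | Reagent: Labelled myosin peptide probe, 5 nM | Doses: One dose per compound | Times: 5 min incubation before reading | Benchmarks: Neutral control DMSO, positive control TFP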
Chain of Protein S100-A4 (Homo sapiens) (P26447 whole entry, looked up): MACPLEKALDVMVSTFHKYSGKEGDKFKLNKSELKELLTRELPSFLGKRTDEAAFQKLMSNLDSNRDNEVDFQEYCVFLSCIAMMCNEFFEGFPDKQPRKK
Background: In fluorescence polarisation assays a small probe gives low polarisation when free and higher when bound to something large.
Regarding `COc1cccc(C(=O)Nc2ccc3c(c2)C(=O)N(C)[C@H]2CC[C@@H](CC(=O)N[C@H](C)c4ccccc4)O[C@H]2CO3)c1`, the inhibition is -0.71%.

As to `COc1ccc(NC(=O)N[C@H]2CC[C@@H](CCNS(=O)(=O)c3cccc(Cl)c3)O[C@H]2CO)cc1`, the inhibition is 18.1%.

On to `O=C(Nc1ccc(F)cc1)N1C[C@H]2[C@@H](c3ccccc31)[C@@H](CO)N2Cc1cocn1`, for which the inhibition was -2.03%.

For the compound `COCC#Cc1cnc2c(c1)C(=O)N([C@@H](C)CO)C[C@@H](C)[C@H](CN(C)C(=O)Nc1ccccc1OC)O2`, the inhibition was 5.05%.

Take `COCCNC(=O)[C@H]1[C@H](CO)[C@H]2Cn3c(ccc(-c4ccccc4F)c3=O)[C@H]2N1C(=O)C1CCC1`: the inhibition is -0.238%.

In the case of `CO[C@H]1CN(C)C(=O)c2cc(NC(=O)Nc3ccccc3F)ccc2OC[C@@H](C)N(CCC(F)(F)F)C[C@@H]1C`, the inhibition is -11.4%.

Take `N#C[C@H]1[C@@H](c2ccccc2C2=CCCC2)[C@H](CO)N1C(=O)c1cccc(F)c1`: the inhibition was 7.35%.

Consider `COc1ccc(S(=O)(=O)N(C)C[C@H]2Oc3ccc(NC(=O)Nc4c(C)noc4C)cc3C(=O)N([C@@H](C)CO)C[C@@H]2C)cc1`, for which the inhibition is -9.31%.

Turning to `CO[C@H]1CN(C)C(=O)c2cc(NS(=O)(=O)c3ccc(C)cc3)ccc2OC[C@H](C)NC[C@H]1C`, the inhibition is 7.5%.

On to `Cc1noc(C)c1NC(=O)N(C)C[C@@H]1OCCCC[C@H](C)Oc2ccc(NC(=O)CCC(F)(F)F)cc2C(=O)N([C@@H](C)CO)C[C@@H]1C`, for which the inhibition was 5.68%.

Take `Cc1ccc(S(=O)(=O)N(C)C[C@H]2Oc3ccc(NC(=O)Cc4cn(C)c5ccccc45)cc3CC(=O)N([C@@H](C)CO)C[C@H]2C)cc1`: the inhibition was 12.9%.

Take `C/C=C/c1ccccc1[C@@H]1[C@@H](CO)N(S(=O)(=O)c2cccc(F)c2)[C@H]1C#N`: the inhibition is 15.1%.

On to `CN(C)C(=O)C[C@H]1C[C@@H]2c3cc(NC(=O)NC4CCCCC4)ccc3O[C@@H]2[C@@H](CO)O1`, for which the inhibition was 12.2%.

Regarding `N#C[C@@H]1[C@@H](c2ccc(-c3ccccc3)cc2)[C@@H](CO)N1C(=O)Cc1ccccc1`, the inhibition is 9.02%.

For the compound `C[C@@H]1CCCCO[C@H](CN(C)C(=O)Nc2ccc3c(c2)OCO3)[C@H](C)CN([C@H](C)CO)C(=O)c2cc(NS(C)(=O)=O)ccc2O1`, the inhibition is -0.157%.

On to `COc1ccc2c(c1)C=CC1(O2)N(CCO)c2ccccc2C1(C)C` (stereo not drawn), for which the inhibition was 97.1% (active).

On to `CC(C)NC(=O)Nc1ccc2c(c1)C(=O)N([C@@H](C)CO)C[C@@H](C)[C@H](CN(C)C(=O)Cc1ccccc1)OCCCC[C@H](C)O2`, for which the inhibition is 2.76%.

With `O=C(C[C@H]1C[C@H]2c3cc(NC(=O)Nc4ccccc4)ccc3O[C@H]2[C@H](CO)O1)NC1CCCC1`, the inhibition was -3.39%.

As for `C[C@@H]1CN([C@@H](C)CO)C(=O)c2cc(NC(=O)c3ccncc3)ccc2O[C@@H]1CN(C)Cc1ccncc1`, the inhibition is 106% (active).

For `COc1cccc2c1C(=O)c1c(O)c3c(c(O)c1C2=O)CC(O)(C(C)=NNC(=O)c1ccc(Cl)c(Cl)c1)CC3OC1CC(N)C(O)C(C)O1` (stereo not drawn), the inhibition was 189% (active).

For `Cc1cccc(CN(C)C[C@H]2OCc3cn(nn3)CCCC(=O)N([C@@H](C)CO)C[C@H]2C)c1`, the inhibition was -6.24%.

Turning to `N[C@@H]1CC[C@H](CCn2cc(C3CC3)nn2)O[C@@H]1CO`, the inhibition is 5.57%.

For `O=C(C[C@@H]1C=C[C@H](NC(=O)CN2CCOCC2)[C@@H](CO)O1)NCc1cccc(F)c1`, the inhibition was 12.6%.

`CN1CCN(C(=O)C[C@@H]2CC[C@@H]3[C@@H](COc4ccc(NC(=O)c5ccc(F)c(F)c5)cc4C(=O)N3C)O2)CC1`: the inhibition is -20.1%.

As for `C[C@@H]1CN([C@H](C)CO)C(=O)c2cc(-c3ccncc3)cnc2O[C@@H]1CN(C)C(=O)Cc1cccnc1`, the inhibition was 11.8%.

As for `COc1ccc(NC(=O)N(C)C[C@@H]2OCCCC[C@@H](C)Oc3ccc(NC(=O)C4CCCCC4)cc3C(=O)N([C@@H](C)CO)C[C@@H]2C)cc1`, the inhibition was 2.51%.

Regarding `CC(C)NC(=O)N(C)C[C@@H]1Oc2cc(C#C[C@H](C)O)ccc2S(=O)(=O)N([C@@H](C)CO)C[C@H]1C`, the inhibition is -1.62%.

As to `O=C(Cc1ccccc1)N1C[C@H]2[C@@H](c3ccccc31)[C@H](CO)N2C(=O)c1ccc(F)cc1`, the inhibition was 7.78%.

As for `O=C(C[C@H]1CC[C@@H]2[C@H](COC[C@H](O)CN2CCC(F)(F)F)O1)NCC1CC1`, the inhibition is -3.95%.

For the compound `CC(C)CC#Cc1ccc([C@@H]2[C@@H](CO)N3C(=O)CN(C(=O)Nc4ccc(F)cc4)C[C@H]23)cc1`, the inhibition is -1.01%.

As to `CN(C)CC(=O)N[C@H]1CC[C@@H](CCNC(=O)C2CCCC2)O[C@@H]1CO`, the inhibition is 4.07%.

For `C[C@H]1CN([C@@H](C)CO)C(=O)c2cccc(NC(=O)Nc3ccccc3)c2O[C@H]1CN(C)Cc1ccc(Oc2ccccc2)cc1`, the inhibition was -8.88%.

In the case of `Cn1cnc(S(=O)(=O)N2C[C@@H](O)COC[C@@H]3O[C@H](CC(=O)NC4CCC4)CC[C@H]32)c1`, the inhibition is 0.326%.

In the case of `Cc1ccccc1-c1ccc2c(c1)O[C@@H](CN(C)C(=O)Nc1ccc(F)cc1)[C@H](C)CN([C@@H](C)CO)S2(=O)=O`, the inhibition is -6.84%.

For the compound `C[C@@H]1CCCCO[C@H](CN(C)C(=O)c2ccccc2)[C@H](C)CN([C@@H](C)CO)C(=O)c2cc(NC(=O)Nc3ccc4c(c3)OCO4)ccc2O1`, the inhibition was -5.3%.

Consider `CCCNC(=O)N1CC(=O)N2[C@@H](CO)[C@H](c3ccc(-c4ccc(C)cc4)cc3)[C@@H]2C1`, for which the inhibition was 14%.

With `COc1ccc(CN(C)C[C@H]2Oc3c(NC(=O)Nc4ccccc4)cccc3C(=O)N([C@@H](C)CO)C[C@@H]2C)cc1`, the inhibition is 91.2% (active).

As for `COCC#Cc1ccc2c(c1)O[C@H](CN(C)CC1CC1)[C@H](C)CN([C@H](C)CO)S2(=O)=O`, the inhibition is 4.13%.

In the case of `COC(=O)C(CC#Cc1ccc2c(c1)[C@]1(C(=O)N2)[C@H](c2ccccc2OCCO)N2[C@H](c3ccccc3)[C@H](c3ccccc3)OC(=O)[C@H]2[C@@H]1C(N)=O)C(=O)OC`, the inhibition is -5.68%.

Consider `CCCNC(=O)N1C[C@H](C)[C@@H](OC)CN(C)C(=O)c2ccc(NS(=O)(=O)CC(F)(F)F)cc2OC[C@@H]1C`, for which the inhibition is -4.41%.

On to `Cc1cccc(S(=O)(=O)N2C[C@H]3[C@@H](c4ccccc42)[C@H](CO)N3Cc2ccc3c(c2)OCO3)c1`, for which the inhibition is 7.88%.

As for `CN1c2ccc([N+](=O)[O-])cc2C(C)(C)C12C=Cc1cc(C(=O)O)ccc1O2` (stereo not drawn), the inhibition is -14.5%.

In the case of `O=C([C@@H]1[C@@H](CO)[C@@H]2Cn3c(ccc(-c4ccccc4F)c3=O)[C@H]1N2C(=O)C1CCC1)N1CCCCC1`, the inhibition was 3.88%.

On to `COc1ccccc1-c1cnc2c(c1)C(=O)N([C@H](C)CO)C[C@H](C)[C@@H](CN(C)CC1CCOCC1)O2`, for which the inhibition is -8.2%.

As for `C[C@@H]1CN([C@@H](C)CO)S(=O)(=O)c2ccc(C#CCC3CCCC3)cc2O[C@H]1CN(C)Cc1ccc(C(=O)O)cc1`, the inhibition was -3.27%.

Turning to `C[C@@H]1CN([C@@H](C)CO)C(=O)c2c(c3ccccc3n2C)-c2ccccc2CO[C@@H]1CN(C)Cc1ccc2c(c1)OCCN2C`, the inhibition is 1.33%.

For the compound `O=C(N[C@@H]1CC[C@@H](CCNS(=O)(=O)Cc2ccccc2)O[C@@H]1CO)c1ccccc1F`, the inhibition was 3.62%.

`CN(C)C(=O)c1cccc(-c2ccc(C3[C@H]4CNC[C@@H]3N4C(=O)Nc3ccccc3F)cc2)c1` (stereo partly drawn): the inhibition is -26.3% and -7.38%.

For `C[C@H]1CN([C@@H](C)CO)C(=O)c2cccc(NC(=O)c3ccncc3)c2O[C@H]1CN(C)C`, the inhibition is 13.8%.

Take `Cc1noc(C)c1NC(=O)Nc1ccc2c(c1)C(=O)N([C@H](C)CO)C[C@@H](C)[C@@H](CN(C)S(=O)(=O)c1ccc(Cl)cc1)OCCCC[C@H](C)O2`: the inhibition is 108% (active).

In the case of `CC(C)NC(=O)N(C)C[C@H]1Oc2ccc(NS(C)(=O)=O)cc2CC(=O)N([C@@H](C)CO)C[C@@H]1C`, the inhibition is 6.04%.

Regarding `CC(C)[C@@H]1COCn2nncc2CCCC(=O)N1`, the inhibition was -3.23%.

As to `CC(C)NC(=O)N(C)C[C@@H]1Oc2ccc(NC(=O)C3CCCCC3)cc2CC(=O)N([C@H](C)CO)C[C@@H]1C`, the inhibition was 1.64%.

As to `COc1ccccc1S(=O)(=O)N[C@@H]1C=C[C@H](CC(=O)N2CCN(C)CC2)O[C@@H]1CO`, the inhibition is 59.7%.

Regarding `C[C@H]1CN([C@@H](C)CO)C(=O)Cc2cc(NS(=O)(=O)c3cn(C)cn3)ccc2O[C@@H]1CN(C)C(=O)Nc1ccc2c(c1)OCO2`, the inhibition was 1.37%.

For the compound `O=C(N[C@@H]1CC[C@@H](CC(=O)N2CCc3ccccc3C2)O[C@@H]1CO)C1CCOCC1`, the inhibition was 13.9%.

Regarding `CC(C)C#Cc1ccc2c(c1)O[C@@H](CN(C)C(=O)Nc1ccccc1)[C@H](C)CN([C@H](C)CO)S2(=O)=O`, the inhibition was 15.5%.

For the compound `COc1ccc(CCNC(=O)CN(c2ccccc2)S(=O)(=O)c2ccccc2)cc1`, the inhibition was 0.0805%.

Consider `O=C(C[C@H]1CC[C@H]2[C@@H](COC[C@@H](O)CN2C(=O)Nc2ccc(C(F)(F)F)cc2)O1)NC1Cc2ccccc2C1`, for which the inhibition is 9.1%.

Turning to `CCCN1C[C@@H](C)[C@@H](OC)CN(C)C(=O)c2cc(NC(=O)CC(F)(F)F)ccc2OC[C@H]1C`, the inhibition was -32.9%.

Consider `CCC(=O)N1CC2(CN(Cc3ccc(Cl)cc3)C2)c2c([nH]c3cc(OC)ccc23)[C@@H]1CO`, for which the inhibition was -4.36%.

For the compound `CN1c2ccc(-c3ccccc3)cc2[C@@H]2[C@@H](CCN2C(=O)c2ccncc2)[C@@H]1CO`, the inhibition was 0.924%.

Consider `CCOc1ccc(N(CC(=O)NCCOc2ccccc2OC)S(=O)(=O)c2ccccc2)cc1`, for which the inhibition was 116% (active).
